Data published in ChEMBL document CHEMBL1128689, “Vinyl sulfones as mechanism-based cysteine protease inhibitors” (J Med Chem, 1995).

Tests used:
Cathepsin B [1] = target: T1, Cathepsin B (Homo sapiens, UniProt P07858); test: Compound is evaluated for inhibition kinetic constant Kirr for the cathepsin B
Procedure, shortened: (§1)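 Cathepsin B, ~5-10 nM, added to 50 mM phosphate pH 6.0, 2.5 mM EDTA, 2.5 mM DTT, 50 μM Z-Arg-Arg-AMC (Km 190 μM), DMF <1%, 25 °C. Fluorescence ex 380/em 450 nm over 5 min. kobs by first-order fit at ≥6 inhibitor concentrations; kirr and Ki app from saturation fit, Ki = Ki app/(1+[S]/Km); kirr/Ki also from 1/kobs vs 1/[I]; duplicates.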

Procathepsin L [2] = target: T2, Procathepsin L (Homo sapiens, UniProt P07711); test: Compound is evaluated for inhibitory potency against cathepsin L
Procedure, shortened: (§2)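 Fluorescence increase (ex 380, em 450 nm) followed 5 min or to ≤1% activity. kobs by first-order fit at ≥6 inhibitor levels near Ki, fit to saturation equation; Ki = Ki app/(1+[S]/Km); duplicates.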
Target sequence in this assay (P07711 whole entry): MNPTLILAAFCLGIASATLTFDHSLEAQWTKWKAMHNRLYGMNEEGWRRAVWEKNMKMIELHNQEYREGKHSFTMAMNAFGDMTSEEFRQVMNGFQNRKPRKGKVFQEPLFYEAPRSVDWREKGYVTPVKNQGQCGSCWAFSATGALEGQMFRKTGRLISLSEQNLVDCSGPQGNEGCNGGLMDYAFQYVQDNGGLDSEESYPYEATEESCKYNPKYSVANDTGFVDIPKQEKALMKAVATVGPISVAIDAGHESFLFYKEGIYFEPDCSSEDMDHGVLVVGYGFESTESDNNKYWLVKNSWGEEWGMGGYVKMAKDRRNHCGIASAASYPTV

Procathepsin L [3] = target: T2, Procathepsin L; test: Ratio of inhibition kinetic constants kinact and Ki against Cathepsin L; procedure, shortened: as §2
Target sequence in this assay (P07711 114-333 limits assumed): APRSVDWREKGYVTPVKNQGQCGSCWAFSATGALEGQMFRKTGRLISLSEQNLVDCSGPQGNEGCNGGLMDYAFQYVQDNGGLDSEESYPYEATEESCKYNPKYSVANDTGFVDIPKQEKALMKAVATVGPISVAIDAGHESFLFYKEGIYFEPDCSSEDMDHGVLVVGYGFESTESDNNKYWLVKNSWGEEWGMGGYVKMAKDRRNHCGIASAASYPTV

Cathepsin K = target: T3, Cathepsin K (Homo sapiens, UniProt P43235); test: Compound is evaluated for inhibitory potency against cathepsin O2
T3 sequence (P43235 whole entry): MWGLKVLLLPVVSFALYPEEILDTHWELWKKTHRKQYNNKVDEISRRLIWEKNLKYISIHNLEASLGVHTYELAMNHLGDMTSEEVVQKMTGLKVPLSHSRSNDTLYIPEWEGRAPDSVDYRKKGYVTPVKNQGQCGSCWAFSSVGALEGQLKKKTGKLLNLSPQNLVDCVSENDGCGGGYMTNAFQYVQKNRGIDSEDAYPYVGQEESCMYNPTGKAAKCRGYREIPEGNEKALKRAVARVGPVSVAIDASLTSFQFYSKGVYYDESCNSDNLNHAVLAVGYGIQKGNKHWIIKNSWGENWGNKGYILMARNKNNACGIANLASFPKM
Procedure, shortened: (§3)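 Read at ex 380/em 450 nm for 5 min. Progress curves fit first-order for kobs at ≥6 inhibitor concentrations; kinact and Ki app from saturation fit, Ki corrected for substrate; ratio also from double-reciprocal slope; duplicates.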

Procathepsin L [4] = target: T2, Procathepsin L; test: Compound is evaluated for inhibition kinetic constant Kinact for the cathepsin L; procedure, shortened: as §2
Target sequence in this assay (P07711 114-333 limits assumed): as the sequence (P07711 114-333 limits assumed) above

Cathepsin S [5] = target: T4, Cathepsin S (Homo sapiens, UniProt P25774); test: Ratio of inhibition kinetic constants kinact and Ki against Cathepsin S
Procedure, shortened: (§4)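 Fluorescence ex 380/em 450 nm, 5 min or to ≤1% activity. kobs from first-order fits, ≥6 inhibitor levels near Ki, fit to saturation equation; Ki corrected by 1+[S]/Km; duplicates.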
Target sequence in this assay (P25774 115-331 limits assumed): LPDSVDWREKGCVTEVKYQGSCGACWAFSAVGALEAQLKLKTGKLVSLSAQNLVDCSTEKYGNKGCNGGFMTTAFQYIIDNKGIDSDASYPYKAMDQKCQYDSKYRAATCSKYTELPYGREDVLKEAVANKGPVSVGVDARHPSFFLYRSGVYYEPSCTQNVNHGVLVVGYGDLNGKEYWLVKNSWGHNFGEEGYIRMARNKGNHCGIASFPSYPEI

[6] = target: Cruzipain (Trypanosoma cruzi) (UniProt P25779); test: Compound is evaluated for inhibition kinetic constant Kinact for the Cruzaine
Chain of Cruzipain (Trypanosoma cruzi) (P25779 123-467 limits assumed): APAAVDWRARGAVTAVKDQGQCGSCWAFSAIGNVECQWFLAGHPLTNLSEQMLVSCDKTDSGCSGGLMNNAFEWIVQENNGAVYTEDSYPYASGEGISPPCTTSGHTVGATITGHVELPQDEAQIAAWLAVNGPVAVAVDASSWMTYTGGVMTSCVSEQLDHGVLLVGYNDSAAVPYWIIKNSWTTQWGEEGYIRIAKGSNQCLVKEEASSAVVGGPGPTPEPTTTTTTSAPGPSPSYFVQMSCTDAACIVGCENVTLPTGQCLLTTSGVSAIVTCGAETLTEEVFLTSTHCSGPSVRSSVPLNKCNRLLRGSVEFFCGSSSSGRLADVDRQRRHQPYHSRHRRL
Procedure, shortened: (§5)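 Enzyme (~1-5 nM) starts the reaction with substrate and inhibitor present. Fluorescence ex 380/em 450 nm for 5 min. kobs from first-order fits at ≥6 inhibitor concentrations; Ki app corrected by 1+[S]/Km; second-order constant from 1/kobs vs 1/[I] slope; duplicates.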

[7] = target: Cruzipain (Trypanosoma cruzi) (UniProt P25779); test: Ratio of inhibition kinetic constants kinact and Ki against Cruzaine; procedure, shortened: as §5
Cathepsin B [8] = target: T1, Cathepsin B; test: Ratio of inhibition kinetic constants kirr and Ki against Cathepsin B; procedure, shortened: as §1
[9] = target: T5, Cathepsin K (Homo sapiens) (UniProt P43235); test: Compound is evaluated for inhibition kinetic constant Kinact for the cathepsin O2; procedure, shortened: as §3
T5 sequence (whole entry): T3 sequence (P43235 whole entry)

Cathepsin S [10] = target: T4, Cathepsin S; test: Compound is evaluated for inhibition kinetic constant Kinact for the cathepsin S; procedure, shortened: as §4
Target sequence in this assay (P25774 115-331 limits assumed): as the sequence (P25774 115-331 limits assumed) above

Cathepsin S [11] = target: T4, Cathepsin S; test: Compound is evaluated for inhibitory potency against cathepsin S; procedure, shortened: as §4
Target sequence in this assay (P25774 whole entry): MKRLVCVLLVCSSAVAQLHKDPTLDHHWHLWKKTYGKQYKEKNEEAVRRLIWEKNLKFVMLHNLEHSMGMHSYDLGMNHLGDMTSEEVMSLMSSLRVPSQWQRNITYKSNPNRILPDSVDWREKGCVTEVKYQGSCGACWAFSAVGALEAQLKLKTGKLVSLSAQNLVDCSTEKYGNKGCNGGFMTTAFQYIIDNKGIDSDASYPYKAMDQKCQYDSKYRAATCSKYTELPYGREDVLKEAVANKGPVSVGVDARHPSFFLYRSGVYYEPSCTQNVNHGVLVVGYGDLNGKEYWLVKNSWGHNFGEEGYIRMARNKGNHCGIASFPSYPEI

Cruzipain = Cruzipain (Trypanosoma cruzi, UniProt P25779); test: Compound is evaluated for inhibitory potency against Cruzaine; procedure, shortened: as §5
Chain of Cruzipain (P25779 whole entry): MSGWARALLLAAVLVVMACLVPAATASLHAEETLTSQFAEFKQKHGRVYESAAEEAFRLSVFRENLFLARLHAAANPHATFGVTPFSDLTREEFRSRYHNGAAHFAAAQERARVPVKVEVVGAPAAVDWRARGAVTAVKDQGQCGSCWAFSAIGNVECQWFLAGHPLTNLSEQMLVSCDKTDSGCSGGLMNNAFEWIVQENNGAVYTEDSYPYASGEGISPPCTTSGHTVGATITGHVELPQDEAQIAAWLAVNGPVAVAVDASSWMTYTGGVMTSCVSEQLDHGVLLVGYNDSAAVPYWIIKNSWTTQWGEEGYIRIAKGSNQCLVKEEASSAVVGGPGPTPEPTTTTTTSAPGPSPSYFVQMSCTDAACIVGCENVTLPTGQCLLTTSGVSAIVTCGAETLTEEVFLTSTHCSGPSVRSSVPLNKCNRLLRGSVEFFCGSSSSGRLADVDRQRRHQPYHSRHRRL

Cathepsin B [12] = target: T1, Cathepsin B; test: Compound is evaluated for inhibitory potency against cathepsin B; procedure, shortened: as §1
[13] = target: T5, Cathepsin K (Homo sapiens); test: Ratio of inhibition kinetic constants kinact and Ki against Cathepsin O2; procedure, shortened: as §3
Procathepsin L [14] = target: T2, Procathepsin L; test: Compound is evaluated for inhibition kinetic constant (kobs/[I], 1/M.1/s) for cathepsin L; procedure, shortened: as §2
Target sequence in this assay (P07711 114-333 limits assumed): as the sequence (P07711 114-333 limits assumed) above

[15] = target: T5, Cathepsin K (Homo sapiens); test: Compound is evaluated for inhibition kinetic constant (kobs/[I], 1/M.1/s) for cathepsin O2; procedure, shortened: as §3
[16] = target: T6, Calpain-1 catalytic subunit (Homo sapiens) (UniProt P07384); test: Compound is evaluated for inhibition kinetic constant (kobs/[I], 1/M.1/s) for calpain 1
T6 sequence (whole entry): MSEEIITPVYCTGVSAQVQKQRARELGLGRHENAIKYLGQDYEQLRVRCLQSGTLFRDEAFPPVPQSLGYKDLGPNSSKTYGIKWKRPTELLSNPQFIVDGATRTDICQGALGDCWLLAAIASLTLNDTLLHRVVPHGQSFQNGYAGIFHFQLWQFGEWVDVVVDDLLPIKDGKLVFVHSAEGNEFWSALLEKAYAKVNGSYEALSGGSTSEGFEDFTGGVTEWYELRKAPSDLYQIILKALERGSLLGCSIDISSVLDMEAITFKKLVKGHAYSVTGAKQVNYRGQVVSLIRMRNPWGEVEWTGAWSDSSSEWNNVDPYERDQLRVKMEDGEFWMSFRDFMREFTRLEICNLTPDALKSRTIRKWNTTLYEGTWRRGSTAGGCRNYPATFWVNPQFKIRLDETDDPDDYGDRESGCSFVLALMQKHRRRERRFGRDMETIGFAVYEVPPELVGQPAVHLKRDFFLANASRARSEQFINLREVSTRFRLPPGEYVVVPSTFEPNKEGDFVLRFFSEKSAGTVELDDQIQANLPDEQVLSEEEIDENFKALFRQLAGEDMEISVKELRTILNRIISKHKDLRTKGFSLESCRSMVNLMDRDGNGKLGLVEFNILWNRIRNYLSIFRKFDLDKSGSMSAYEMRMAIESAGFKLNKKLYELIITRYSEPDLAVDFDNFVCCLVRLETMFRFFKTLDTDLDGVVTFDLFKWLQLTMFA
Procedure, shortened: (§6)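 Enzyme ~20 nM is added last to substrate plus inhibitor at 25 °C. Fluorescence ex 380/em 450 nm for 5 min or until ≤1% activity. Progress curves fit first-order to kobs; reported as kobs/[I]; duplicate runs.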

Cathepsin S [17] = target: T4, Cathepsin S; test: Compound is evaluated for inhibition kinetic constant (kobs/[I], 1/M.1/s) for cathepsin S; procedure, shortened: as §4
Target sequence in this assay (P25774 115-331 limits assumed): as the sequence (P25774 115-331 limits assumed) above

[18] = target: Cruzipain (Trypanosoma cruzi) (UniProt P25779); test: Compound is evaluated for inhibition kinetic constant (kobs/[I], 1/M.1/s) for Cruzaine; procedure, shortened: as §5
Cathepsin B [19] = target: T1, Cathepsin B; test: Compound is evaluated for inhibition kinetic constant (kobs/[I], 1/M.s) for cathepsin B; procedure, shortened: as §1
[20] = target: T7, Calpain-2 catalytic subunit (Homo sapiens) (UniProt P17655); test: Compound is evaluated for inhibition kinetic constant (kobs/[I], 1/M.1/s) for Calpain 2; procedure, shortened: as §6
T7 sequence (whole entry): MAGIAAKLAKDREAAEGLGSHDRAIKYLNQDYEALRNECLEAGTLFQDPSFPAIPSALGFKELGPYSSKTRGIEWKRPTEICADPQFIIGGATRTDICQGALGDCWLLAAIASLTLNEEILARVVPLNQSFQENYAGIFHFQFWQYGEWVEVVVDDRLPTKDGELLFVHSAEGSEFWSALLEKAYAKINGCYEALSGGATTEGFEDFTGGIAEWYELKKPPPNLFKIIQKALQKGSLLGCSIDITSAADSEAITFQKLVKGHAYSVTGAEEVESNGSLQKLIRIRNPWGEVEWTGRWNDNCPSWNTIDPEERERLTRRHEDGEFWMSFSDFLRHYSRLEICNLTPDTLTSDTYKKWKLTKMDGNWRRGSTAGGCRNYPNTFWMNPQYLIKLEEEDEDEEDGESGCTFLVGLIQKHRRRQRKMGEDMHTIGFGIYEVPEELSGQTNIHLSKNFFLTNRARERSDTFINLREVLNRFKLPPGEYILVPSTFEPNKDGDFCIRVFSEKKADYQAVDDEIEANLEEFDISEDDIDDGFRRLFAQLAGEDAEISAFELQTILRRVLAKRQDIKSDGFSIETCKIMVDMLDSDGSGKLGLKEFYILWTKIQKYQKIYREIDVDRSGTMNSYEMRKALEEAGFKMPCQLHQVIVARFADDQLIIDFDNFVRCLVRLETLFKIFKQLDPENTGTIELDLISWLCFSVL

Structure (SMILES) | k obs / 1 (Procathepsin L [14]) [M⁻¹ s⁻¹] | k obs / 1 [15] [M⁻¹ s⁻¹] | k obs / 1 [16] [M⁻¹ s⁻¹] | k obs / 1 (Cathepsin S [17]) [M⁻¹ s⁻¹] | k obs / 1 [18] [M⁻¹ s⁻¹] | k obs / 1 (Cathepsin B [19]) [M⁻¹ s⁻¹] | other results
O=C(NC(=O)[C@H](Cc1ccccc1)NC(=O)[C@H](CCc1ccccc1)N/C=C/S(=O)(=O)c1ccccc1)NN1CCOCC1 |  |  |  |  |  |  | kirr (Cathepsin B [1]): 0.17 s⁻¹; Ki (Procathepsin L [2]): 1000 nM; Ratio (Procathepsin L [3]): 224000; Ki (Cathepsin K): 30500 nM; K inact (Procathepsin L [4]): 0.24 s⁻¹; Ratio (Cathepsin S [5]): 7.7e+06; K inact [6]: 0.072 s⁻¹; Ratio [7]: 203000; Ratio (Cathepsin B [8]): 16400; K inact [9]: 0.31 s⁻¹; K inact (Cathepsin S [10]): 0.085 s⁻¹; Ki (Cathepsin S [11]): 11 nM; Ki (Cruzipain): 360 nM; Ki (Cathepsin B [12]): 11000 nM; Ratio [13]: 10200
CC(C)C[C@H](NC(=O)NN1CCOCC1)C(=O)N[C@@H](CC(C)C)C(=O)N[C@@H](Cc1ccc(O)cc1)C(=O)/C=C/S(=O)(=O)c1ccccc1 | 28700 | 815 | 10800 | 25100 |  |  | 
CCCC[C@H](NC(=O)[C@H](CC(C)C)NC(=O)[C@H](CC(C)C)NC(C)=O)C(=O)/C=C/S(=O)(=O)c1ccccc1 | 930000 |  | 6900 |  | 133000 | 0 | k obs / 1 [20]: 7600 M⁻¹ s⁻¹
O=C(NC(=O)[C@H](Cc1ccc2ccccc2c1)NC(=O)[C@H](CCc1ccccc1)N/C=C/S(=O)(=O)CCc1ccccc1)NN1CCOCC1 | 2.24e+06 |  |  | 2.9e+07 | 450000 | 33000 | 
NCCCC[C@H](N/C=C/S(=O)(=O)c1ccccc1)C(=O)N[C@@H](Cc1ccccc1)C(=O)NC(=O)NN1CCOCC1 | 220000 | 83300 |  | 1.07e+07 | 149000 | 11300 | 
CC(C)C[C@H](NC(=O)OCc1ccccc1)C(=O)N[C@@H](CC(C)C)C(=O)N[C@@H](Cc1ccc(O)cc1)C(=O)/C=C/S(=O)(=O)c1ccccc1 |  | 900 | 6400 | 280000 | 45000 | 730 | 
